Results taken from paper PMC10622895 (Proceedings of the National Academy of Sciences of the …, 2023).

What was measured:
[1] = ref [1]; cited from earlier work
[2] = tested on: AML12 mouse hepatocytes
[3] = tested on: mouse intestinal epithelium; assay: IHC of cleaved PARP1 and Ki67 in mouse intestine; assay type: in vivo; conditions: mice of the BCM2665 experiment
In short: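 NSG mice carried BCM2665 breast cancer PDX. Mice were euthanized the day after the last dose. Intestine was IHC-stained for cleaved PARP1 (10× objective), with percent positive cells determined by image analysis. Ki67 IHC was done on intestinal epithelium (20× objective).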

[4] = tested on: BCM3107 TNBC PDX; assay: Patient-derived xenograft in NSG mice; assay type: in vivo, mouse; conditions: 5D4 40 mg/kg i.p. twice weekly; talazoparib 0.5 mg/kg daily × 5 per week
[5] = tested on: BCM2665 PDX; assay: IHC of cleaved PARP1 in PDX tumors; assay type: in vivo, mouse
In short: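 Tumors were taken the day after the last dose for cleaved PARP1 IHC. Percent positive cells was scored on twelve 10× images from three xenografts per group.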

For O=C(O)CN(CC(=O)O)Cc1cc2c(cc1O)Oc1cc(O)c(CN(CC(=O)O)CC(=O)O)cc1C21OC(=O)c2ccccc21 [calcein], the membrane permeability [1] is listed as “lacks membrane permeability”.
For CNCc1ccc(-c2[nH]c3cc(F)cc4c3c2CCNC4=O)cc1 [rucaparib], the “viability of nontransformed hepatocytes” value [2] was “did not elicit any effect”.
For Cn1ncnc1[C@H]1c2n[nH]c(=O)c3cc(F)cc(c23)N[C@@H]1c1ccc(F)cc1 [talazoparib], the “apoptosis and Ki67 staining in mouse intestinal epithelium” value [3] was “neither induced apoptosis nor affected Ki67 staining”, the “tumor response, single agent” value [4] was “resistant” and the “apoptosis in PDX (PARP-1 cleavage, IHC)” value [5] was “only had mild proapoptotic effect”.
